# Laboratory results reported in ChEMBL document CHEMBL2010761, “NO-SSRIs: Nitric Oxide Chimera Drugs Incorporating a Selective Serotonin Reuptake Inhibitor” (ACS Med Chem Lett, 2011).
# Active and inactive are the calls of the source. The rule behind the calls is not given here.
# Key:
# Mus musculus [1] = assay: Antiamnesic activity in scopolamine-induced C57BL/6 mouse assessed as aversive memory measuring increase in latency to enter dark area at 1.54 mg/kg, ip administered 20 mins prior training measured after 48 hrs by step-through passive avoidance task analysis relative to control; type: functional, organism-based; design: dose 1.54 mg/kg
# Procedure, shortened: (§1)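 Mice trained 2 h after habituation. Scopolamine 1 mg/kg in saline given ip 30 min before training, test drug in 25% DMSO given ip 20 min before training. Footshock 0.6 mA for 2 s on entering the dark compartment, with the door closing. Latency to enter the dark chamber recorded 48 h after training, drug-free. N = 9–11. Means and SEMs; ANOVA with Tukey post hoc test.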
# Rattus norvegicus [2] = assay: Antidepressant activity in Sprague-Dawley rat assessed as change in struggle time at 10 mg/kg, ip administered 1, 5 and 24 hrs prior test by forced swimming task analysis relative to control; type: functional, organism-based; design: dose 10 mg/kg
# Procedure, shortened: (§2)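 Male Sprague-Dawley rats, 200–250 g, given a 15 min pre-swim in the water tank 24 h before testing. Drug or vehicle given ip at 24, 5 and 1 h before the test. The 5 min test was scored in 60 blocks of 5 s for struggle, swimming and immobility. Means and SEMs; ANOVA with Tukey post hoc test.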
# Rattus norvegicus [3] = assay: Antidepressant activity in Sprague-Dawley rat assessed as increase in swimming time at 10 mg/kg, ip administered 1, 5 and 24 hrs prior test by forced swimming task analysis relative to control; type: functional, organism-based; design: dose 10 mg/kg; procedure, shortened: as §2
# Mus musculus [4] = assay: Antiamnesic activity in scopolamine-induced C57BL/6 mouse assessed as aversive memory measuring increase in latency to enter dark area at 1 mg/kg, ip administered 20 mins prior training measured after 48 hrs by step-through passive avoidance task analysis relative to control; type: functional, organism-based; design: dose 1 mg/kg; procedure, shortened: as §1
# Rattus norvegicus [5] = assay: Antidepressant activity in Sprague-Dawley rat assessed as decrease in immobility time at 10 mg/kg, ip administered 1, 5 and 24 hrs prior test by forced swimming task analysis relative to control; type: functional, organism-based; design: dose 10 mg/kg; procedure, shortened: as §2
# Mus musculus [6] = assay: Antiamnesic activity in scopolamine-induced C57BL/6 mouse assessed as aversive memory measuring increase in latency to enter dark area at 2.05 mg/kg, ip administered 20 mins prior training measured after 48 hrs by step-through passive avoidance task analysis relative to control; type: functional, organism-based; design: dose 2.05 mg/kg
# Procedure, shortened: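 Mice received scopolamine (1 mg/kg in physiological saline, ip) 30 min before training, and test drug in 25% DMSO ip 20 min before training. Training came 2 h after habituation: the animal was placed in the lit compartment, and entry to the dark side triggered door closure and a 0.6 mA, 2 s footshock. Latency to enter the dark chamber was retested 48 h later with no drug. N = 9–11; means ± SEM; ANOVA with Tukey's post hoc test.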
# [7] = Prodrug activation in PBS at pH 8 assessed as hydrolysis of compound to fluoxetine at 200 uM by HPLC-UV analysis; conditions: buffer, pH 8, 200 µM
# Brain [8] = assay: Prodrug activation in mouse brain assessed as formation of fluoxetine at 15 mg/kg, ip after 120 mins by LC-MS/MS analysis; type: organism-based; design: dose 15 mg/kg, route intraperitoneal; conditions: in vivo, 2 h
# [9] = Half life in PBS at pH 7 to 8 assessed as hydrolysis of compound to fluoxetine at 200 uM by HPLC-UV analysis; type: physicochemical
# [10] = Prodrug activation in PBS at pH 7 to 8 assessed as hydrolysis of compound to fluoxetine at 200 uM after 7 hrs by HPLC-UV analysis; conditions: buffer, pH 7, 7 h
# Rattus norvegicus [11] = assay: Antidepressant activity in Sprague-Dawley rat assessed as decrease in immobility time at 26.5 mg/kg, ip administered 1, 5 and 24 hrs prior test by forced swimming task analysis relative to control; type: functional, organism-based; design: dose 26.5 mg/kg
# Procedure, shortened: (§3)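 Drug was given ip at 24, 5 and 1 h before the 5 min test, which was scored in 60 blocks of 5 s for struggle, swimming and immobility durations. Comparison was against vehicle by ANOVA with Tukey's post hoc test; means ± SEM.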
# Rattus norvegicus [12] = assay: Antidepressant activity in Sprague-Dawley rat assessed as change in struggle time at 26.5 mg/kg, ip administered 1, 5 and 24 hrs prior test by forced swimming task analysis relative to control; type: functional, organism-based; design: dose 26.5 mg/kg; procedure, shortened: as §3
# [13] = Prodrug activation in PBS at pH 7.4 assessed as hydrolysis of compound to fluoxetine at 200 uM by HPLC-UV analysis; conditions: buffer, pH 7.4, 200 µM
# Plasma [14] = assay: Prodrug activation in mouse plasma assessed as formation of fluoxetine at 15 mg/kg, ip after 20 mins by LC-MS/MS analysis; type: organism-based; design: dose 15 mg/kg, route intraperitoneal; conditions: in vivo
# Plasma [15] = assay: Prodrug activation in mouse plasma assessed as formation of fluoxetine at 15 mg/kg, ip after 120 mins by LC-MS/MS analysis; type: organism-based; design: dose 15 mg/kg, route intraperitoneal; conditions: in vivo, 2 h
# Rattus norvegicus [16] = assay: Antidepressant activity in Sprague-Dawley rat assessed as increase in swimming time at 26.5 mg/kg, ip administered 1, 5 and 24 hrs prior test by forced swimming task analysis relative to control; type: functional, organism-based; design: dose 26.5 mg/kg; procedure, shortened: as §3
# [17] = Prodrug activation in PBS at pH 7 assessed as hydrolysis of compound to fluoxetine at 200 uM by HPLC-UV analysis; conditions: buffer, pH 7, 200 µM
# [18] = target: Sodium-dependent serotonin transporter (Homo sapiens) (UniProt P31645); assay: Inhibition of human SERT-mediated serotonin reuptake in HEK293 cells at 100 nM relative to fluoxetine; type: cell-based
# Chain of Sodium-dependent serotonin transporter (Homo sapiens) (P31645 whole entry, looked up): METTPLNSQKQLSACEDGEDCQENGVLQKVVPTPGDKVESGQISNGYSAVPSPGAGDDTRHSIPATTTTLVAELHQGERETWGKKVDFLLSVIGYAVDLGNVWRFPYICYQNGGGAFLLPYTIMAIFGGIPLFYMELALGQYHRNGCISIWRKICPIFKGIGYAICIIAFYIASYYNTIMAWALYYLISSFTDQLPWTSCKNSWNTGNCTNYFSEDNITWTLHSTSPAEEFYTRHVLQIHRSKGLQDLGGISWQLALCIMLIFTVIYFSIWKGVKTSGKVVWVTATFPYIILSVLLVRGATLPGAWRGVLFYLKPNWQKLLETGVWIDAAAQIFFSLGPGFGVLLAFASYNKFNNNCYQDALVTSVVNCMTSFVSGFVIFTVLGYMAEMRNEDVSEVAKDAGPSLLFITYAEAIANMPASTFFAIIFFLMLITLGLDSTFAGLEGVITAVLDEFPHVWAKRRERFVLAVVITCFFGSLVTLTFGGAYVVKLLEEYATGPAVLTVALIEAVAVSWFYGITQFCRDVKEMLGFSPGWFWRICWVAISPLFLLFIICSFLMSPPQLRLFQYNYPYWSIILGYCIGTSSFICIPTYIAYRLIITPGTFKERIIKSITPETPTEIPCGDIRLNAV
# Procedure, shortened: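 HEK-293 cells stably transfected with human SERT cDNA were used to measure serotonin reuptake with test compounds at 100 nM. […] Means ± SEM from three separate experiments.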
# Brain [19] = assay: Prodrug activation in mouse brain assessed as formation of fluoxetine at 15 mg/kg, ip after 20 mins by LC-MS/MS analysis; type: organism-based; design: dose 15 mg/kg, route intraperitoneal; conditions: in vivo
# [20] = Prodrug activation in PBS assessed as production of NO at 500 uM after 30 mins by chemiluminescence assay; conditions: buffer, 0.5 h
# Procedure, shortened: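 Compound (500 μM) was mixed with glutathione-containing PBS in a sealed vessel. NO in the headspace was measured by chemiluminescence after 30 min.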
compound,measurement,setting,value
CNCCC(Oc1ccc(C(F)(F)F)cc1)c1ccccc1 (stereo unspecified),Activity,Mus musculus [1],inactive
Cc1ncsc1CCO[N+](=O)[O-],Activity,Rattus norvegicus [2],Active
same,Activity,Rattus norvegicus [3],Active
same,Activity,Mus musculus [4],Active
same,Activity,Rattus norvegicus [5],Active
CN(CCC(Oc1ccc(C(F)(F)F)cc1)c1ccccc1)C(=O)SCCO[N+](=O)[O-] (stereo unspecified),Activity,Mus musculus [6],Active
same,Drug metabolism,[7],Active
same,Drug metabolism,Brain [8],Active
same,half-life at 200 µM,[9],1.67 h
same,Drug metabolism,[10],Active
same,Activity,Rattus norvegicus [11],Active
same,Activity,Rattus norvegicus [12],Active
same,Drug metabolism,[13],Active
same,Drug metabolism,Plasma [14],Active
same,Drug metabolism,Plasma [15],Active
same,Activity,Rattus norvegicus [16],Active
same,Drug metabolism,[17],Active
same,Efficacy,[18],< 15%
same,Drug metabolism,Brain [19],Active
same,Drug metabolism,[20],8.9 nM
O=C(SCCO[N+](=O)[O-])N1CC[C@@H](c2ccc(F)cc2)[C@H](COc2ccc3c(c2)OCO3)C1,Efficacy,[18],< 15%
